Test results as given in ChEMBL document CHEMBL1649311, “A clinical isolate of Candida albicans with mutations in ERG11 (encoding sterol 14alpha-demethylase) and ERG5 (encoding C22 desaturase) is cross resistant to azoles and amphotericin B” (2010).
≈ marks a conversion by molar mass, not a printed value.

How the values were obtained:
Candida albicans [1] = experiment: Effect on sterol composition in Candida albicans isolate 14 expressing wild type erg11 and erg5 assessed as ergosterol level after 2 hrs by gas chromatography; format: functional; parameters: concentration or dose not given beside the values
Candida albicans [2] = experiment: Antifungal activity against Candida albicans isolate 14 after 48 hrs by broth microdilution method; format: functional; settings: isolate 14, 48 h
How it was run: (§1)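 CLSI M27-A2 broth dilution in RPMI 1640 buffered with 0.165 M MOPS (pH 7), 37°C, for azoles (fluconazole, voriconazole, itraconazole, ketoconazole, clotrimazole). For amphotericin B, the MIC is the lowest concentration with complete growth inhibition.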

Candida albicans [3] = experiment: Effect on sterol composition in Candida albicans isolate 108 harboring erg11 and erg5 double mutant assessed as 4,14alpha-Dimethylcholesta-8,24-dienol level after 2 hrs by gas chromatography; format: functional
Candida albicans [4] = experiment: Antifungal activity against Candida albicans isolate 108 harboring erg11 and erg5 double mutant after 48 hrs by broth microdilution method in presence of 10 uM of efflux pump inhibitor FK506; format: functional; settings: isolate 108, 48 h
How it was run: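 C. albicans clinical isolate grown in RPMI 1640 buffered with 0.165 M MOPS (pH 7). Azole MICs by CLSI M27-A2 broth microdilution, with doubling drug dilutions plus a fixed 10 μM FK506. Plates incubated 48 h at 37°C and read visually. MIC taken as the lowest azole concentration giving at least 80% growth inhibition versus control wells.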

Candida albicans [5] = experiment: Antifungal activity against Candida albicans isolate 14 after 48 hrs by broth microdilution method in presence of 10 uM of efflux pump inhibitor FK506; format: functional; settings: isolate 14, 48 h
How it was run: (§2)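 Doubling dilutions of azole with a fixed 10 μM FK506 in microtiter wells in MOPS-buffered RPMI 1640 (pH 7). Read visually after 48 h at 37°C. The MIC is the lowest azole concentration giving at least 80% growth inhibition versus control wells.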

Candida albicans [6] = experiment: Effect on sterol composition in Candida albicans isolate 108 harboring erg11 and erg5 double mutant eburicol level after 2 hrs by gas chromatography; format: functional; parameters: concentration or dose not given beside the values
Candida albicans [7] = experiment: Antifungal activity against Candida albicans isolate 6 after 48 hrs by broth microdilution method; format: functional; settings: isolate 6, 48 h; how it was run: as §1
Candida albicans [8] = experiment: Effect on sterol composition in Candida albicans isolate 14 expressing wild type erg11 and erg5 assessed as 14 -Methylergosta-8,24(28)-dien-3beta,6alpha-diol level after 2 hrs by gas chromatography; format: functional; parameters: concentration or dose not given beside the values
Candida albicans [9] = experiment: Antifungal activity against Candida albicans isolate 177 after 48 hrs by broth microdilution method; format: functional; settings: isolate 177, 48 h; how it was run: as §1
Candida albicans [10] = experiment: Effect on sterol composition in Candida albicans isolate 108 harboring erg11 and erg5 double mutant assessed as 14alpha-Methylfecosterol level after 2 hrs by gas chromatography; format: functional
Candida albicans [11] = experiment: Effect on sterol composition in Candida albicans isolate 108 harboring erg11 and erg5 double mutant assessed as zymosterol level after 2 hrs by gas chromatography; format: functional
Candida albicans [12] = experiment: Effect on sterol composition in Candida albicans isolate 14 expressing wild type erg11 and erg5 assessed as lanosterol level after 2 hrs by gas chromatography; format: functional
Candida albicans [13] = experiment: Effect on sterol composition in Candida albicans isolate 14 expressing wild type erg11 and erg5 assessed as obtusifoliol level after 2 hrs by gas chromatography; format: functional; parameters: concentration or dose not given beside the values
Candida albicans [14] = experiment: Effect on sterol composition in Candida albicans isolate 108 harboring erg11 and erg5 double mutant assessed as ergosta 5,7-dienol level after 2 hrs by gas chromatography; format: functional; parameters: concentration or dose not given beside the values
Candida albicans [15] = experiment: Effect on sterol composition in Candida albicans isolate 108 harboring erg11 and erg5 double mutant assessed as lanosterol level after 2 hrs by gas chromatography; format: functional; parameters: concentration or dose not given beside the values
Candida albicans [16] = experiment: Effect on sterol composition in Candida albicans isolate 14 expressing wild type erg11 and erg5 assessed as eburicol level after 2 hrs by gas chromatography; format: functional
Candida albicans [17] = experiment: Effect on sterol composition in Candida albicans isolate 108 harboring erg11 and erg5 double mutant assessed as obtusifoliol level after 2 hrs by gas chromatography; format: functional; parameters: concentration or dose not given beside the values
Candida albicans [18] = experiment: Antifungal activity against Candida albicans isolate 108 harboring erg11 and erg5 double mutant after 48 hrs by broth microdilution method; format: functional; settings: isolate 108, 48 h; how it was run: as §1
Candida albicans [19] = experiment: Antifungal activity against Candida albicans isolate 6 after 48 hrs by broth microdilution method in presence of 10 uM of efflux pump inhibitor FK506; format: functional; how it was run: as §2
Candida albicans [20] = experiment: Antifungal activity against Candida albicans isolate 177 after 48 hrs by broth microdilution method in presence of 10 uM of efflux pump inhibitor FK506; format: functional; settings: isolate 177, 48 h; how it was run: as §2
Candida albicans [21] = experiment: Effect on sterol composition in Candida albicans isolate 108 harboring erg11 and erg5 double mutant assessed as 14 -Methylergosta-8,24(28)-dien-3beta,6alpha-diol level after 2 hrs by gas chromatography; format: functional
Candida albicans [22] = experiment: Effect on sterol composition in Candida albicans isolate 108 harboring erg11 and erg5 double mutant assessed as 4,4-Dimethylcholesta-8,14,24-trienol level after 2 hrs by gas chromatography; format: functional
Candida albicans [23] = experiment: Antifungal activity against Candida albicans isolate 6 after 48 hrs by Etest; settings: isolate 6, 48 h
Candida albicans [24] = experiment: Ratio of MIC for Candida albicans isolate 108 harboring erg11 and erg5 double mutant to MIC for Candida albicans isolate 6 expressing wild type erg11 and erg 5 enzyme; format: functional
Candida albicans [25] = experiment: Antifungal activity against Candida albicans isolate 14 after 48 hrs by Etest; settings: isolate 14, 48 h
Candida albicans [26] = experiment: Ratio of MIC for Candida albicans isolate 108 harboring erg11 and erg5 double mutant to MIC for Candida albicans isolate14 expressing wild type erg11 and erg 5 enzyme; format: functional
Candida albicans [27] = experiment: Antifungal activity against Candida albicans isolate 108 harboring erg11 and erg5 double mutant after 48 hrs by Etest; format: functional; settings: isolate 108, 48 h
Candida albicans [28] = experiment: microbe, parasite or virus in culture; settings: isolate 177, 48 h
Candida albicans [29] = experiment: Ratio of MIC for Candida albicans isolate 108 harboring erg11 and erg5 double mutant to MIC for Candida albicans isolate 177 expressing wild type erg11 and erg 5 enzyme; format: functional

SMILES	Activity (Candida albicans [1])	MIC (Candida albicans [2])	Activity (Candida albicans [3])	MIC (Candida albicans [4])	MIC (Candida albicans [5])	Activity (Candida albicans [6])	MIC (Candida albicans [7])	Activity (Candida albicans [8])	MIC (Candida albicans [9])	Activity (Candida albicans [10])	Activity (Candida albicans [12])	Activity (Candida albicans [13])	Activity (Candida albicans [14])	Activity (Candida albicans [15])	Activity (Candida albicans [17])	MIC (Candida albicans [18])	MIC (Candida albicans [20])	Activity (Candida albicans [21])	further results
OC(Cn1cncn1)(Cn1cncn1)c1ccc(F)cc1F [FLUCONAZOLE]	45.5%	1 µg/mL (≈ 3.27 µM)	5.5%	16 µg/mL	1 µg/mL	0.9%	256 µg/mL (≈ 836 µM)	25.4%	256 µg/mL (≈ 836 µM)	9.4%	25%	25%	57.1%	25.7%	25.7%	64 µg/mL (≈ 209 µM)	0.5 µg/mL	–	Activity (Candida albicans [11]): 1.4%; Activity (Candida albicans [16]): 4.1%; Activity (Candida albicans [19]): 1 µg/mL
CC(=O)N1CCN(c2ccc(OCC3COC(Cn4ccnc4)(c4ccc(Cl)cc4Cl)O3)cc2)CC1 (stereo unspecified) [KETOCONAZOLE]	36.4%	0.0625 µg/mL (≈ 0.118 µM)	–	–	–	10.2%	16 µg/mL (≈ 30.1 µM)	37.2%	16 µg/mL (≈ 30.1 µM)	–	26.4%	26.4%	24.4%	20.3%	20.3%	1 µg/mL (≈ 1.88 µM)	–	45.1%	–
C[C@@H](c1ncncc1F)[C@](O)(Cn1cncn1)c1ccc(F)cc1F [VORICONAZOLE]	47.3%	0.0625 µg/mL (≈ 0.179 µM)	7.2%	4 µg/mL	< 0.0625 µg/mL	9.4%	16 µg/mL (≈ 45.8 µM)	28.6%	16 µg/mL (≈ 45.8 µM)	12.7%	24.1%	24.1%	27.4%	29.5%	29.5%	8 µg/mL (≈ 22.9 µM)	< 0.0625 µg/mL	10.4%	Activity (Candida albicans [22]): 3.4%; MIC (Candida albicans [19]; Candida albicans, isolate 6, 48 h): < 0.0625 µg/mL
C[C@@H]1[C@H](O)[C@@H](C)/C=C/C=C/C=C/C=C/C=C/C=C/C=C/[C@H](O[C@@H]2O[C@H](C)[C@@H](O)[C@H](N)[C@@H]2O)C[C@@H]2O[C@](O)(C[C@@H](O)C[C@@H](O)[C@H](O)CC[C@@H](O)C[C@@H](O)CC(=O)O[C@H]1C)C[C@H](O)[C@H]2C(=O)O [AMPHOTERICIN B]	–	–	–	–	–	–	–	–	–	–	–	–	–	–	–	–	–	–	MIC (Candida albicans [23]): 0.25 µg/mL (≈ 0.271 µM); Ratio (Candida albicans [24]): 8; MIC (Candida albicans [25]): 0.25 µg/mL (≈ 0.271 µM); Ratio (Candida albicans [26]): 8; MIC (Candida albicans [27]): 4 µg/mL (≈ 4.33 µM); MIC (Candida albicans [28]): 0.25 µg/mL (≈ 0.271 µM); Ratio (Candida albicans [29]): 8
Clc1ccccc1C(c1ccccc1)(c1ccccc1)n1ccnc1 [CLOTRIMAZOLE]	30%	0.0625 µg/mL (≈ 0.181 µM)	–	–	–	8.2%	1 µg/mL (≈ 2.9 µM)	35%	1 µg/mL (≈ 2.9 µM)	–	35%	35%	42.6%	16.4%	16.4%	2 µg/mL (≈ 5.8 µM)	–	32.8%	–
CCC(C)n1ncn(-c2ccc(N3CCN(c4ccc(OCC5COC(Cn6cncn6)(c6ccc(Cl)cc6Cl)O5)cc4)CC3)cc2)c1=O (stereo unspecified) [ITRACONAZOLE]	33%	0.0625 µg/mL (≈ 0.0886 µM)	–	–	–	8.3%	16 µg/mL (≈ 22.7 µM)	38%	16 µg/mL (≈ 22.7 µM)	–	29%	29%	25%	16.7%	16.7%	2 µg/mL (≈ 2.83 µM)	–	50%	–
